ChEMBL document CHEMBL1126266, “Dopaminergic and serotonergic activities of imidazoquinolinones and related compounds” (J Med Chem, 1992)

Legend:
[1] = organism: Rattus norvegicus; assay: Dose required to reduce neuronal firing of serotonergic cells by 50%; type: functional
Procedure, shortened: (§1)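 Male Sprague-Dawley rats (280-330 g) under chloral hydrate 400 mg/kg ip. Extracellular recording from dorsal raphe neurons (biphasic spikes, about 0.8–2.5 spikes/s), location confirmed by dye deposit. Drug in distilled water given iv via femoral vein.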

[2] = system: Rattus norvegicus; assay: Percent change in 5-HTP levels in rat brain following 1 mg/kg administration.
[3] = organism: Rattus norvegicus; assay: Dose required to reduce neuronal firing of dopaminergic cells by 50%; type: functional
Procedure, shortened: (§2)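 Male Sprague-Dawley rats (280-330 g) anesthetized with chloral hydrate 400 mg/kg ip. Extracellular recording from substantia nigra pars compacta neurons (action potential >2.5 ms), site verified histologically. Drug in distilled water given iv via femoral vein. Firing rate measured by integrated ratemeter.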

[4] = system: Rattus norvegicus; assay: Percent change in DOPA levels in rat brain following 1 mg/kg administration.; type: functional
Procedure, shortened: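 Upjohn CF-1 rats given drug or vehicle sc. Fifteen minutes later, m-hydroxybenzylhydrazine 100 mg/kg ip was given as decarboxylase inhibitor. Control and test groups (n = 6 each) compared by unpaired t test.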

[5] = target: T1, D(2) dopamine receptor (Rattus norvegicus, UniProt P61169); assay: Compound was evaluated for its ability to displace [3H]raclopride from dopamine receptor D2 in rat striatal homogenates
T1 sequence (P61169 whole entry): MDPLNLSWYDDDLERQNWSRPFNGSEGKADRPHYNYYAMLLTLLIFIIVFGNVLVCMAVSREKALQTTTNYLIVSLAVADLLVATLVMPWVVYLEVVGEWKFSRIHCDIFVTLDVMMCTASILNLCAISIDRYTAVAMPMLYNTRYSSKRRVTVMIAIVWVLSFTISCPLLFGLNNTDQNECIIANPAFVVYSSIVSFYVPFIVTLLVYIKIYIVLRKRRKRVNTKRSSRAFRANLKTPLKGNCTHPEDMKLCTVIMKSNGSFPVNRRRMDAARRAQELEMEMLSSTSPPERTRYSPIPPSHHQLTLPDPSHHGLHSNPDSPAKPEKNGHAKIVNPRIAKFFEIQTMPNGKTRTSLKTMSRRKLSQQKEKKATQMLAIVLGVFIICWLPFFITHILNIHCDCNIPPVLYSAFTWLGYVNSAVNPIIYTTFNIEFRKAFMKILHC
Procedure, shortened: (§3)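 Rat striatal homogenate (1:300) incubated with [3H]raclopride (80 Ci/mmol) 1 h at room temperature. Filtered over PEI-pretreated filters, rinsed with 50 mM Tris pH 7.4, counted by liquid scintillation. Nonspecific binding with 1 μM haloperidol. IC50 by log-probit analysis from at least four concentrations in triplicate; Ki calculated from IC50.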

[6] = target: T1, D(2) dopamine receptor; assay: Ability to displace [3H]raclopride from dopamine receptor D2 in rat striatal homogenates.; procedure, shortened: as §3
[7] = Dose required to reduce neuronal firing of DA cells by 50%; type: functional; procedure, shortened: as §2
[8] = target: T2, 5-hydroxytryptamine receptor 1A (Homo sapiens) (UniProt P08908); assay: Dose required to reduce neuronal firing of 5-HT1A cells by 50%; type: functional; procedure, shortened: as §1
T2 sequence (whole entry): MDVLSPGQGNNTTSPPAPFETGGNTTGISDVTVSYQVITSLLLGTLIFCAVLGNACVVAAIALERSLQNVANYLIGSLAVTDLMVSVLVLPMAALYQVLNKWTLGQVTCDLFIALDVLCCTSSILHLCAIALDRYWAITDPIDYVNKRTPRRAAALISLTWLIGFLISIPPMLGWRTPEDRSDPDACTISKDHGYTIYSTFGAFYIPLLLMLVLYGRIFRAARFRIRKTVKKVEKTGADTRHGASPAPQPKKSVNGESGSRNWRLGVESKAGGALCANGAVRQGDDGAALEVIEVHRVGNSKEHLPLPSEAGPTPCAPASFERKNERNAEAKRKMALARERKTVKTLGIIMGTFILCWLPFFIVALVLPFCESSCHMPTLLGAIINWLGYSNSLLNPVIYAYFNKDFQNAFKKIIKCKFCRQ

[9] = target: T1, D(2) dopamine receptor; assay: Compound was evaluated for its ability to displace [3H]raclopride from Dopamine receptor D2 in rat striatal homogenates; procedure, shortened: as §3

Which results are given for `Br.CCCN(CCC)[C@@H]1Cc2cccc3nc(O)n(c23)C1`?
ED50 [1]: 0.107 mg/kg; Change [2]: -1.2%; ED50 [3]: 0.0014 mg/kg; Change [4]: -50%; Ki [5]: 68 nM

With `CCCCN(CCCC)C1Cc2cccc3nc(O)n(c23)C1` (stereo not drawn) as the compound, how does the Ki [6] read?
Its Ki is greater than 10000 nM.

Which Ki [6] does the source give for `CCCN(CCC)C1Cc2cccc3c2N(C1)C(=O)C3` (stereo not drawn) here?
Its Ki is 1080 nM.

And the Change [2]?
Its Change is -11%.

And the Change [4]?
Its Change is -53%.

With `CCCN(CCC)C1Cc2cccc3c2N(CC(=O)N3)C1.Cl` (stereo not drawn) as the compound, how does the Ki [6] read?
The Ki was 30 nM.

What about the ED50 [7] of the same compound?
Its ED50 is 0.039 mg/kg.

What about the Change [2] of the same compound?
The Change was 16%.

And the Change [4]?
The Change was -52%.

Which Ki [6] does the source give for `Oc1nc2cccc3c2n1CC(NCC1CC1)C3` (stereo not drawn) here?
The Ki was 4000 nM.

Which Ki [6] does the source give for `CCCN(CCC)C1Cc2cccc3c2N(C1)C(=O)CC3` (stereo not drawn) here?
The Ki was 83 nM.

What about the Change [2] of the same compound?
The Change was -48%.

What about the Change [4] of the same compound?
Its Change is -41%.

For `CCCN(CCC)C1Cc2cccc3c2N(C1)C(=O)OC3.Cl` (stereo not drawn), which Ki [6] is on record?
The Ki was 292 nM.

And the Change [2]?
Its Change is -13%.

And the Change [4]?
The Change was -36%.

What does the source list for `CCCN(CCC)C1Cc2cccc3c2N(C1)C(=O)CO3.O=C(O)/C=C/C(=O)O` (stereo not drawn)?
Change [2]: -12%; Change [4]: -18%

Which Ki [6] does the source give for `CCCN(CCC)C1Cc2cccc3c2N(CCC3)C1` (stereo not drawn) here?
The Ki was 35 nM.

For `CCCN(CCC)[C@H]1Cc2cccc3nc(O)n(c23)C1.Cl`, which ED50 [7] is on record?
Its ED50 is greater than 1 mg/kg.

And the Change [2]?
Its Change is 6.4%.

And the Change [4]?
The Change was 0.3%.

And the Ki [5]?
Its Ki is greater than 1000 nM.

For `CCCN(Cc1ccccc1)C1Cc2cccc3[nH]c(=O)n(c23)C1` (stereo not drawn), which Ki [6] is on record?
The Ki was 1910 nM.

With `CCCN(CCC)C1Cc2cccc3c2N(C1)C(=O)CN3` (stereo not drawn) as the compound, how does the Ki [6] read?
The Ki was 80 nM.

And the Change [2]?
The Change was -32%.

And the Change [4]?
Its Change is -37%.

For `CCCNC1Cc2cccc3nc(O)n(c23)C1.Cl` (stereo not drawn), which Ki [6] is on record?
The Ki was 1040 nM.

What about the ED50 [7] of the same compound?
The ED50 was 0.036 mg/kg.

What about the ED50 [8] of the same compound?
The ED50 was 0.65 mg/kg.

Which Ki [6] does the source give for `C=CCNC1Cc2cccc3nc(O)n(c23)C1` (stereo not drawn) here?
Its Ki is 363 nM.

Which Ki [6] does the source give for `CCCN(CCC)C1Cc2cccc3[nH]c(=O)c(=O)n(c23)C1.Cl` (stereo not drawn) here?
The Ki was 150 nM.

And the ED50 [7]?
The ED50 was 0.088 mg/kg.

And the Change [2]?
Its Change is 6%.

What about the Change [4] of the same compound?
Its Change is -37%.

For `NC1Cc2cccc3nc(O)n(c23)C1` (stereo not drawn), which Ki [6] is on record?
Its Ki is greater than 10000 nM.

With `CCCN(CCC)C1Cc2cccc3c2N(CC3)C1.O=C(O)/C=C/C(=O)O` (stereo not drawn) as the compound, how does the Ki [6] read?
The Ki was greater than 1000 nM.

And the Change [2]?
The Change was -13%.

What about the Change [4] of the same compound?
The Change was -33%.

With `CCCN(CCC)C1Cc2cccc3ccc(=O)n(c23)C1` (stereo not drawn) as the compound, how does the Ki [6] read?
The Ki was 315 nM.

And the Change [2]?
Its Change is -18%.

And the Change [4]?
Its Change is -40%.

For `CCCN(CCC)C1Cc2cccc3c2N(C1)C(=O)C3=O` (stereo not drawn), which Ki [6] is on record?
Its Ki is greater than 1000 nM.

What about the Change [2] of the same compound?
Its Change is -7%.

And the Change [4]?
Its Change is -46%.

For `CN(C)C1Cc2cccc3nc(O)n(c23)C1` (stereo not drawn), which Ki [6] is on record?
The Ki was greater than 10000 nM.

For `CCCN(CCC)C1Cc2cccc3nc(SC)n(c23)C1` (stereo not drawn), which Ki [6] is on record?
The Ki was greater than 1000 nM.

Which Ki [6] does the source give for `Oc1nc2cccc3c2n1CC(N(CC1CC1)CC1CC1)C3` (stereo not drawn) here?
The Ki was 7730 nM.

Which Ki [9] does the source give for `CCCN(CCC)C1Cc2cccc3nc(C)n(c23)C1` (stereo not drawn) here?
The Ki was greater than 1000 nM.

Which Ki [6] does the source give for `CCCCN(CCC)C1Cc2cccc3nc(O)n(c23)C1` (stereo not drawn) here?
The Ki was 167 nM.

Which Ki [6] does the source give for `CCCN(CCC)C1Cc2cccc3ccn(c23)C1.O=C(O)/C=C/C(=O)O` (stereo not drawn) here?
The Ki was 210 nM.

And the ED50 [7]?
The ED50 was 0.083 mg/kg.

What about the Change [2] of the same compound?
Its Change is -14%.

What about the Change [4] of the same compound?
The Change was -29%.

Which results are given for `CCCN(CCC)C1Cc2cccc3c2N(C1)C(=O)NC3` (stereo not drawn)?
Ki [6]: > 1000 nM; ED50 [7]: 0.212 mg/kg; Change [2]: -45%; Change [4]: -13%; ED50 [8]: 0.0034 mg/kg

Which Ki [6] does the source give for `C=CCN(CC=C)C1Cc2cccc3nc(O)n(c23)C1` (stereo not drawn) here?
Its Ki is greater than 10000 nM.

With `CCCN(CCC)C1Cc2cccc3c2n(c(=O)n3C)C1` (stereo not drawn) as the compound, how does the Ki [5] read?
Its Ki is 924 nM.

Which Ki [6] does the source give for `CCCN(CCC)C1Cc2cccc3oc(=O)n(c23)C1` (stereo not drawn) here?
Its Ki is 899 nM.

And the Change [2]?
The Change was -6%.

What about the Change [4] of the same compound?
Its Change is -27%.

Which Ki [6] does the source give for `CCCN(CCC)C1Cc2cccc3ncn(c23)C1` (stereo not drawn) here?
The Ki was greater than 1000 nM.

And the ED50 [7]?
Its ED50 is 0.219 mg/kg.

What about the Change [2] of the same compound?
The Change was -7%.

And the Change [4]?
Its Change is -12%.

For `CCCN(CCC)C1Cc2cccc3nc(O)n(c23)C1.Cl` (stereo not drawn), which Ki [6] is on record?
The Ki was 207 nM.

And the ED50 [7]?
The ED50 was 0.005 mg/kg.

And the Change [2]?
Its Change is 12%.

And the Change [4]?
The Change was -34%.

What about the ED50 [8] of the same compound?
Its ED50 is 0.34 mg/kg.

Which results are given for `CN1CCc2cccc3c2[C@H]1Cc1ccc(O)c(O)c1-3` [APOMORPHINE]?
Change [2]: 4%; Change [4]: -55%

With `CCCCNC1Cc2cccc3[nH]c(=O)n(c23)C1` (stereo not drawn) as the compound, how does the Ki [5] read?
Its Ki is greater than 10000 nM.

Which Ki [6] does the source give for `CCCN(CCC)C1Cc2cccc3nc(S)n(c23)C1` (stereo not drawn) here?
Its Ki is 40 nM.

What about the Change [2] of the same compound?
The Change was -7%.

And the Change [4]?
The Change was -38%.
